Laboratory results reported in ChEMBL document CHEMBL2406970, “Synthesis and bioevaluation of a series of α-pyrone derivatives as potent activators of Nrf2/ARE pathway (part I)” (Eur J Med Chem, 2013).
Active and inactive are the calls of the source. The calls are words filed in the database; no cut-off is given here.

Experiments:
HCT-116 [1] = experiment: Cytotoxicity against human HCT116 cells by MTT assay; format: functional, cell-based
Outline: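 HCT116 cells were cultured in McCoy's 5A with 10% FBS and exposed to a range of compound concentrations. MTT was added for 4 h, the solution removed and DMSO added. OD was read at 570 nm, and inhibition calculated as [1 − (OD_test − OD_blank)/(OD_control − OD_blank)] × 100%.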

[2] = biological target: T1, Keap1/Nrf2 (Homo sapiens) (UniProt Q16236+Q14145); experiment: Induction of Nrf2/Keap1 in human HCT116 cells assessed as induction of ARE activity at 20 uM after 12 hrs by luciferase reporter gene assay relative to control; format: cell-based; conditions: HCT-116
T1 sequence (Q14145 whole entry, looked up, one chain of several): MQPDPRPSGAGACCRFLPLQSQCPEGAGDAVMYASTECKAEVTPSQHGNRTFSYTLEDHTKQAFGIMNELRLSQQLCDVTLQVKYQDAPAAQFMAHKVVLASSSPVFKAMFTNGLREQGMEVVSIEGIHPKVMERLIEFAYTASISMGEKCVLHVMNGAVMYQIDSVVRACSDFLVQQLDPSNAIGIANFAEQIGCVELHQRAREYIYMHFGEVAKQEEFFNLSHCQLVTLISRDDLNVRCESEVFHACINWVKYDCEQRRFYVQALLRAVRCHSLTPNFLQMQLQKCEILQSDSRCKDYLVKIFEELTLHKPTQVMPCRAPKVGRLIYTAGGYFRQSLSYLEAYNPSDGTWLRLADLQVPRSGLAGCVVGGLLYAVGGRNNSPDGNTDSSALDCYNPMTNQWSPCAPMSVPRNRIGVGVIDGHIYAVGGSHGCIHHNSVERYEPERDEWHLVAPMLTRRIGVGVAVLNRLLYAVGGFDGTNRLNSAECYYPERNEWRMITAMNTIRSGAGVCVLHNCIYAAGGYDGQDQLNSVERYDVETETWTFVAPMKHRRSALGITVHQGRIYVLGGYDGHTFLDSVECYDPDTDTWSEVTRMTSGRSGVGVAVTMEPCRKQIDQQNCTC

[3] = biological target: T1, Keap1/Nrf2 (Homo sapiens); experiment: Induction of Nrf2/Keap1 in human HepG2-ARE-C8 cells assessed as induction of ARE activity at 50 uM after 12 hrs by luciferase reporter gene assay relative to control
HCT-116 [4] = experiment: Induction of nuclear translocation of Nrf2 in human HCT116 cells at 20 uM after 1 hr by Western blot analysis; format: functional, cell-based
[5] = biological target: T2, Nuclear factor erythroid 2-related factor 2 (Homo sapiens) (UniProt Q16236); experiment: Activation of NRF2 in human HCT116 cells assessed as ERK1/2 phosphorylation at 20 uM after 30 mins to 1 hr by Western blot analysis; format: cell-based; conditions: HCT-116
T2 sequence (whole entry): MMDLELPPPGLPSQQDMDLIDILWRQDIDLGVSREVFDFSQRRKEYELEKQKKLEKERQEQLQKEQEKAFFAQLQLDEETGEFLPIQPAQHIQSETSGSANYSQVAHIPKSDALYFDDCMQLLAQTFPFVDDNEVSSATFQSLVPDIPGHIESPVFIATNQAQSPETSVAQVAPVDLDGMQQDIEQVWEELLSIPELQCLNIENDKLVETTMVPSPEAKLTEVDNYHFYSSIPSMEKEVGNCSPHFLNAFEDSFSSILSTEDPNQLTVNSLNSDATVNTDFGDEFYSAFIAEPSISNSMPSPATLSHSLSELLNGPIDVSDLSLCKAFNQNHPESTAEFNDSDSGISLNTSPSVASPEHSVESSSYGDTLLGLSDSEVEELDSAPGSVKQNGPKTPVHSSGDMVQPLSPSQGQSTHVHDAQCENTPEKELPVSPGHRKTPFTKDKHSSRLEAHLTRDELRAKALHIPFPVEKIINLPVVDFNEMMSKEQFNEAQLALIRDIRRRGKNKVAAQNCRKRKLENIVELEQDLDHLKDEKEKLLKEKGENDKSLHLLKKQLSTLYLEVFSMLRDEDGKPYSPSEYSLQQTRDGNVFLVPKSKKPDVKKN

HCT-116 [6] = experiment: Induction of HO-1 expression in human HCT116 cells at 20 uM up to 24 hrs by Western blot analysis in presence of MEK1/2 inhibitor PD98059; format: functional, cell-based
HCT-116 [7] = experiment: Induction of NQO-1 expression in human HCT116 cells at 20 uM after 24 hrs by Western blot analysis; format: functional, cell-based
HCT-116 [8] = experiment: Induction of nuclear translocation of Nrf2 in human HCT116 cells at 20 uM after 24 hrs by Western blot analysis; format: functional, cell-based
[9] = biological target: T2, Nuclear factor erythroid 2-related factor 2 (Homo sapiens); experiment: Activation of NRF2 in human HCT116 cells assessed as expression of ERK1/2 at 20 uM up to 24 hrs by Western blot analysis; format: cell-based; conditions: HCT-116
[10] = biological target: T1, Keap1/Nrf2 (Homo sapiens); experiment: Induction of Nrf2/Keap1 in human HCT116 cells assessed as induction of ARE activity at 20 uM after 12 hrs by luciferase reporter gene assay in presence of MEK1/2 inhibitor PD98059; format: cell-based; conditions: HCT-116
HCT-116 [11] = experiment: Induction of Nrf2 expression in human HCT116 cells at 20 uM up to 24 hrs by Western blot analysis in presence of MEK1/2 inhibitor PD98059; format: functional, cell-based
[12] = biological target: T1, Keap1/Nrf2 (Homo sapiens); experiment: Induction of Nrf2/Keap1 in human HCT116 cells assessed as induction of ARE activity after 12 hrs by luciferase reporter gene assay; format: cell-based; conditions: HCT-116
HCT-116 [13] = experiment: Induction of HO-1 expression in human HCT116 cells at 20 uM after 8 hrs by Western blot analysis; format: functional, cell-based
HCT-116 [14] = experiment: Induction of NQO-1 expression in human HCT116 cells at 20 uM up to 24 hrs by Western blot analysis in presence of MEK1/2 inhibitor PD98059; format: functional, cell-based
HCT-116 [15] = experiment: Induction of Nrf2 expression in human HCT116 cells at 20 uM after 2 hrs by Western blot analysis; format: functional, cell-based
HCT-116 [16] = experiment: Induction of nuclear translocation of Nrf2 in human HCT116 cells at 20 uM after 1 to 2 hrs by immunofluorescence staining in presence of MEK1/2 inhibitor PD98059
[17] = biological target: T2, Nuclear factor erythroid 2-related factor 2 (Homo sapiens); experiment: Activation of NRF2 in human HCT116 cells assessed as ERK1/2 phosphorylation at 20 uM after 30 mins to 1 hr by Western blot analysis in presence of MEK1/2 inhibitor PD98059; format: cell-based; conditions: HCT-116
[18] = biological target: T1, Keap1/Nrf2 (Homo sapiens); experiment: Induction of Nrf2/Keap1 in human HCT116 cells assessed as induction of ARE activity at 80 uM after 12 hrs by luciferase reporter gene assay relative to control; format: cell-based; conditions: HCT-116

fold change (FC) [2]	fold change (FC) [3]	Structure (SMILES)	IC50 (HCT-116 [1])	also measured
5.86	2.08	COc1ccccc1/C=C/C(=O)c1c(O)cc(C)oc1=O	> 100 µM	
4.66	5.5	CCOc1ccc(/C=C/C(=O)c2c(O)cc(C)oc2=O)cc1	> 100 µM	
9.65	3.68	Cc1cc(O)c(C(=O)/C=C/c2ccc(F)c(F)c2)c(=O)o1	74.9 µM	
7.04	3.46	Cc1cc(O)c(C(=O)/C=C/c2cccc(F)c2)c(=O)o1	81.2 µM	
8	1.2	Cc1cc(O)c(C(=O)/C=C/c2ccc(Cl)c(Cl)c2)c(=O)o1	> 100 µM	
8.21	6.81	COc1ccc(/C=C/C(=O)c2c(O)cc(C)oc2=O)c(OC)c1	> 100 µM	
4.55	8.09	Cc1cc(O)c(C(=O)/C=C/c2ccc(N(C)C)cc2)c(=O)o1	> 100 µM	
8.58	5.25	COc1cc(/C=C/C(=O)c2c(O)cc(C)oc2=O)cc(OC)c1OC	> 100 µM	
6.48	7.37	COc1ccc(/C=C/C(=O)c2c(O)cc(C)oc2=O)cc1	> 100 µM	
6.46	4.51	Cc1cc(O)c(C(=O)/C=C/c2cccc(Cl)c2)c(=O)o1	66.3 µM	
6.97	6.28	Cc1cc(O)c(C(=O)/C=C/c2ccc(Cl)cc2)c(=O)o1	87.4 µM	

The remaining lines, values behind:

Structure (SMILES)	fold change (FC) [2]	fold change (FC) [3]	IC50 (HCT-116 [1])	also measured
Cc1cc(O)c(C(=O)/C=C/c2ccc(F)cc2F)c(=O)o1	6.93	6.98	80.3 µM	
Cc1cc(O)c(C(=O)/C=C/c2ccc(Cl)cc2Cl)c(=O)o1	5.49	3.27	88.7 µM	
Cc1cc(O)c(C(=O)/C=C/c2ccccc2)c(=O)o1	4.21	6.84	> 100 µM	
Cc1cc(O)c(C(=O)/C=C/c2ccc(F)cc2)c(=O)o1	6.33	5.79	> 100 µM	
Cc1cc(O)c(C(=O)/C=C/c2cccs2)c(=O)o1	4.53	5.96	> 100 µM	
Cc1cc(O)c(C(=O)/C=C/c2ccccc2[N+](=O)[O-])c(=O)o1	2.74	0.65	> 100 µM	
Cc1cc(O)c(C(=O)/C=C/c2ccccc2Cl)c(=O)o1	5.08	0.95	> 100 µM	
Cc1cc(O)c(C(=O)/C=C/c2ccccc2C(F)(F)F)c(=O)o1	4.27	2.55	> 100 µM	
Cc1cc(O)c(C(=O)/C=C/c2ccc(-c3ccccc3)cc2)c(=O)o1	5.67	3.6	> 100 µM	
Cc1cc(O)c(C(=O)/C=C/c2ccc([N+](=O)[O-])cc2)c(=O)o1	4.77	2.48	65 µM	
Cc1cc(O)c(C(=O)/C=C/c2ccco2)c(=O)o1	3.8	5.48	> 100 µM	
Cc1cc(O)c(C(=O)/C=C/c2ccc(C#N)cc2)c(=O)o1	3.68	2.07	66 µM	
Cc1cc(O)c(C(=O)/C=C/c2ccc3ccccc3c2)c(=O)o1	1.37	2.17	> 100 µM	
Cc1cc(O)c(C(=O)/C=C/c2ccccc2F)c(=O)o1	7.08	3.04	> 100 µM	Activity (HCT-116 [4]): Active; Activity [5]: Active; Activity (HCT-116 [6]): inactive; Activity (HCT-116 [7]): Active; Activity (HCT-116 [8]): inactive; Activity [9]: inactive; Activity [10]: inactive; Activity (HCT-116 [11]): inactive; Activity [12]: Dose-dependent effect; Activity (HCT-116 [13]): Active; Activity (HCT-116 [14]): inactive; Activity (HCT-116 [15]): Active; Activity (HCT-116 [16]): inactive; Activity [17]: inactive
CC(C)(C)c1cc(O)ccc1O [E319]			> 100 µM	fold change (FC) [18]: 5.08
Cc1cc(O)c(C(=O)/C=C/c2ccc[nH]2)c(=O)o1	1.66	3.58	> 100 µM	
